Ki, Activity and Kb data for 32 compounds are collected here from ChEMBL document CHEMBL1143199, “Discovery and SAR of hydrazide antagonists of the pituitary adenylate cyclase-activating polypeptide (PACAP) receptor type 1 (PAC1-R)” (Bioorg Med Chem Lett, 2008).

Activity calls are given as the source filed them. The calls are words filed in the database; no cut-off is given here.

One assay deals with T1, Pituitary adenylate cyclase-activating polypeptide type I receptor (Homo sapiens, UniProt P41586). Put plainly: Displacement of [125I]PACAP27 from PAC1R expressed in HEK293f cells. Format: cell-based.
Settings: not given
The method, boiled down:
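Membranes from HEK293f cells expressing PAC1R (5 lg protein) incubated with 0.2 nM ¹²⁵I-PACAP27 in 50 mM Tris–HCl pH 7.4, 5 mM MgCl₂, 20 min at 37 °C; nonspecific binding with 300 nM unlabeled PACAP38. Terminated by filtration through PEI-soaked GF/B filters, three ice-cold buffer washes, radioactivity counted; Ki reported.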
Background: In a radioligand displacement assay an active substance lowers the binding of a labelled ligand.
For orientation: Ki means the equilibrium dissociation constant of an inhibitor or competing ligand from its target. The compound `O=C(N/N=C/c1cccc(OCc2cccc(C(F)(F)F)c2)c1)c1ccc(O)c(Cl)c1` had a Ki of 554 nM. As for `COc1cc(/C=N/NC(=O)c2ccc(O)c(Cl)c2)cc(OCc2c(C)c(C)cc(C)c2C)c1OC`, the Ki was found to be 167 nM. This Ki lies about 3.3-fold lower than the previous one. Compound `COc1cc(/C=N/NC(=O)c2ccc(O)c(Cl)c2)cc(OC)c1OCc1ccccc1` showed a Ki of 185 nM. `COc1cc(/C=N/NC(=O)c2ccc(O)c(Cl)c2)ccc1OCc1cccc(C(F)(F)F)c1`: the affinity corresponds to a Ki of 404 nM. This Ki is about 2.2-fold higher than that of the compound before. Regarding `COc1cc(/C=N/NC(=O)c2cccc(Cl)c2)cc(OC)c1OCc1ccc(C(C)C)cc1`, the result was inactive.

`O=C(N/N=C/c1cccc(COc2ccc(C(F)(F)F)cc2)c1)c1ccc(O)c(Cl)c1` came in with a Ki of 241 nM. In turn, `COc1cc(/C=N/NC(=O)c2ccc(O)c(Cl)c2)cc(OC)c1OCc1ccc(C(F)(F)F)cc1` returned a Ki of 140 nM. On the same count and under the same terms, the same measure for `O=C(N/N=C/c1cccc2c1ccn2Cc1cccc(C(F)(F)F)c1)c1ccc(O)c(Cl)c1`: 85 nM.

`CC(=O)Nc1ccc(COc2ccc(/C=N/NC(=O)c3ccc(O)c(Cl)c3)cc2)cc1`: the result was inactive.

For `COc1cc(/C=N/NC(=O)c2ccc(O)c(Cl)c2)ccc1OCc1ccc(C(C)C)cc1`, the outcome was inactive.

The compound `O=C(N/N=C/c1cccc(COc2cccc(C(F)(F)F)c2)c1)c1ccc(O)c(Cl)c1` returned a Ki of 274 nM. That is a sub-micromolar value. Consider `COc1cc(-c2nnc(-c3ccc(O)c(Cl)c3)s2)cc(OC)c1OCc1ccc(C(C)C)cc1`, for which the outcome was inactive.

`O=C(N/N=C/c1ccc(OCc2ccccc2)cc1)c1ccc(O)c(Cl)c1` returned a Ki of 522 nM. This counts as sub-micromolar. `COc1cc(/C=N/NC(=O)c2ccc(O)c(Cl)c2)cc(OC)c1OCc1cccc(C(F)(F)F)c1` came in with a Ki of 204 nM. As for `COc1cc(/C=N/NC(=O)c2ccc(O)c(Cl)c2)cc(OC)c1OCc1ccc(C(C)C)cc1`, the Ki is 56 nM. Take `COc1cc(/C=N/NC(=O)c2ccc3[nH]ncc3c2)cc(OC)c1OCc1ccc(C(C)C)cc1`: the result was inactive. For `COc1cc(-c2nnc(-c3ccc(O)c(Cl)c3)o2)cc(OC)c1OCc1ccc(C(C)C)cc1`, the outcome was inactive. In turn, `O=C(N/N=C/c1ccc(OCc2cccc(C(F)(F)F)c2)cc1)c1ccc(O)c(Cl)c1` yielded a Ki of 537 nM.

The compound `COc1cc(/C=N/NC(=O)c2ccc(O)c(Cl)c2)cc(OCc2ccc(C(C)C)cc2)c1OC` showed a Ki of 152 nM. In the case of `COc1cc(/C=N/NC(=O)c2ccc(O)c(Cl)c2)cc(OCc2cccc(C(F)(F)F)c2)c1OC`, the outcome was inactive.

The next assay has as its target T1, Pituitary adenylate cyclase-activating polypeptide type I receptor. Put plainly: Displacement of [125I]PACAP27 from PAC1R expressed in HEK293f cells at 3 uM.
Settings: not given
Type of assay: cell-based.
Target sequence in this assay (P41586 21-468 limits assumed): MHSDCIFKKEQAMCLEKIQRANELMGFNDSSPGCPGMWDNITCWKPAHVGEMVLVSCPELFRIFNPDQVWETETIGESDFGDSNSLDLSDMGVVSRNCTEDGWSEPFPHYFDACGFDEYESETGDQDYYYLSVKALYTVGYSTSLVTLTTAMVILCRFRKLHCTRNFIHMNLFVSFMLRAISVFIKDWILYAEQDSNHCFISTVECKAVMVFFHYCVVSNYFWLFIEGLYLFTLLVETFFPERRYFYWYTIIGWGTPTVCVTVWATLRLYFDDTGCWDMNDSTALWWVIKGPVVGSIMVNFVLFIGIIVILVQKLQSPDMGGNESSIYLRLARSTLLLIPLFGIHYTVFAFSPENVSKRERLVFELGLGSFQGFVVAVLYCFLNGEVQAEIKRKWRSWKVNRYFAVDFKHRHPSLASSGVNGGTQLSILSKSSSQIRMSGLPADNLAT
Compound `COc1cc(CNNC(=O)c2ccc(O)c(Cl)c2)cc(OC)c1OCc1ccc(C(C)C)cc1` showed an Activity of 46%. `COc1cc(C(=O)N/N=C/c2cc(OC)c(OCc3ccc(C(C)C)cc3)c(OC)c2)ccc1O` yielded an Activity of 44%. `COc1cc(/C=N/NC(=O)c2ccc(O)cc2)cc(OC)c1OCc1ccc(C(C)C)cc1`: the Activity came out at 22%. `O=C(N/N=C/c1ccc(OCc2ccc(C(F)(F)F)cc2)cc1)c1ccc(O)c(Cl)c1` came in with an Activity of 43%.

On to `COc1cc(C(=O)NNC(=O)c2ccc(O)c(Cl)c2)cc(OC)c1OCc1ccc(C(C)C)cc1`, for which the Activity was determined as 40%. For `COc1cc(/C=N/NC(=O)c2ccc(O)c(Cl)c2)cc(OC)c1OCc1ccc(NC(C)=O)cc1`, the Activity came out at 43%. The compound `CNC(=O)c1ccc(COc2ccc(/C=N/NC(=O)c3ccc(O)c(Cl)c3)cc2OC)cc1` yielded an Activity of 36%.

As for `O=C(N/N=C/c1cccc2c1ccn2Cc1ccc(OCc2ccccc2)cc1)c1ccc(O)c(Cl)c1`, the Activity was determined as 51%. `O=C(N/N=C/c1cccc2c1ccn2Cc1ccccc1)c1ccc(O)c(Cl)c1` came in with an Activity of 55%.

With `COc1cc(/C=N/NC(=O)c2ccc(O)c(Cl)c2)ccc1OCc1ccc(NC(C)=O)cc1`, the Activity worked out at 34%. Consider `COc1cc(/C=N/NC(=O)c2ccc(O)c(Cl)c2)ccc1OCc1ccc(C(F)(F)F)cc1`, for which the Activity worked out at 50%. Still for that read-out and setting: the same measure for `O=C(N/N=C/c1ccc(COc2ccccc2)cc1)c1ccc(O)c(Cl)c1`: 41%.

In another assay the target is T2, Pituitary adenylate cyclase-activating polypeptide type I receptor (Rattus norvegicus) (UniProt P32215).
T2 sequence (whole entry): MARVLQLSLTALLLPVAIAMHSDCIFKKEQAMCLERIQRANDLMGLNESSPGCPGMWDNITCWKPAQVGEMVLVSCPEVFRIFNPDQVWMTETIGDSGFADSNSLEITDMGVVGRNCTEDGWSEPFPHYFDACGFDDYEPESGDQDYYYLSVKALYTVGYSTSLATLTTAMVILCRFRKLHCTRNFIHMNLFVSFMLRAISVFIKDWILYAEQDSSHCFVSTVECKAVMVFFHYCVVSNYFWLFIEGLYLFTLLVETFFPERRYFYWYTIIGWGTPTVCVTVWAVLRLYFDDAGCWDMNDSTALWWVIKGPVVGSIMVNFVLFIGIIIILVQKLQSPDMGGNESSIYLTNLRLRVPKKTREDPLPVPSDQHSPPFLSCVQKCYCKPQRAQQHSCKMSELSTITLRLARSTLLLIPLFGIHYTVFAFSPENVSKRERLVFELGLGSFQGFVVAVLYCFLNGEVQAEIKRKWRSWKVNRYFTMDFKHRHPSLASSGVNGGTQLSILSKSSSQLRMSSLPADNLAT
In words: Antagonist activity at PAC1R in rat AR42J cells assessed as PACAP-induced calcium mobilization by FLIPR assay. Particulars: AR-42J. Format: functional, cell-based. Summed up:
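Cells loaded with Fluo-4AM for 2 h, preincubated with compounds 30 min at room temperature, then challenged with 2 nM PACAP-27; intracellular calcium changes monitored by FLIPR; Kb calculated.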
Usually Kb stands for the equilibrium dissociation constant of an antagonist, usually derived from a functional assay. `COc1cc(/C=N/NC(=O)c2ccc(O)c(Cl)c2)cc(OC)c1OCc1ccc(C(C)C)cc1`: the antagonist dissociation constant (Kb) was 200 nM.
